Experimental data reported in ChEMBL document CHEMBL3112469, “Substituted 2-phenylimidazopyridines: a new class of drug leads for human African trypanosomiasis” (J Med Chem, 2014).
≈ marks a conversion by molar mass, not a printed value. Calls of active or inactive are those of the source. No cut-off for these calls is given here.

Experiments:
Nucleic Acid [1] = assay: Ratio of drug level in brain to plasma in mouse at 5 mg/kg, ip after 60 mins; format: ADME, organism-based; parameters: dose 5 mg/kg, route intraperitoneal; details: 1 h
Method in brief: (§1)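 Mice, groups of three, received 5 mg/kg ip in 0.4 mL vehicle (7% Tween 80, 3% ethanol, 5% DMSO, 0.9% saline) and were sacrificed at set times. Brains were weighed, frozen and homogenized in acetonitrile; plasma came from heparinized capillary blood. Both were measured by LC-MS/MS. Brain concentration used 1 g = 1 mL and was corrected for 2.5% vasculature volume.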

[2] = (§2) Cmax in mouse plasma at 50 mg/kg, po LC-MS analysis; format: ADME, organism-based; parameters: dose 50 mg/kg, route oral; details: plasma
Method in brief: (§3)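 Mice, groups of three, were given 50 mg/kg by oral gavage in 0.2 mL vehicle (7% Tween 80, 3% ethanol, 5% DMSO, 0.9% saline). Blood was sampled at 30, 60, 120, 180, 240 and 360 min. Plasma was separated and extracted with acetonitrile, and compound was quantified by LC-MS/MS.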

[3] = system: Trypanosoma brucei rhodesiense; assay: Antitrypanosomal activity against Trypanosoma brucei rhodesiense ST1B900 infected in Swiss Webster mouse assessed as cure from infection at 50 mg/kg, po qd administered 48 hrs postinfection for 5 days measured on day 60; format: functional, organism-based; parameters: dose 50 mg/kg
Rattus norvegicus [4] = assay: Apparent volume of distribution at steady state in Sprague-Dawley rat at 20 mg/kg, po and 5 mg/kg, iv by LC-MS analysis; format: ADME, organism-based; details: in vivo
Method in brief: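 Jugular-cannulated Sprague-Dawley rats, two per route. Oral gavage 20 mg/kg or iv 5 mg/kg infused over 0–3 min, each in 1 mL of 7% Tween 80/3% EtOH/5% DMSO/saline. Jugular blood sampled from 5 to 1440 min. Plasma extracted with acetonitrile and analysed by LC-MS/MS.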

[5] = system: Trypanosoma brucei rhodesiense; assay: Antitrypanosomal activity against Trypanosoma brucei rhodesiense ST1B900 infected in Swiss Webster mouse assessed as cure from infection at 5 to 50 mg/kg, po bid administered 48 hrs postinfection for 5 days measured on day 60; format: functional, organism-based
[6] = system: Trypanosoma brucei brucei; assay: Antiparasitic activity against Trypanosoma brucei brucei BF427 assessed as growth inhibition by Alamar Blue assay; format: functional, organism-based
Method in brief: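 Bloodstream-form T. brucei brucei BF427 grown with serial compound dilutions, each tested in triplicate. Growth quantified with AlamarBlue. Pentamidine isothionate included in every assay as positive control.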

[7] = (§4) Tmax in mouse plasma at 50 mg/kg, po by LC-MS analysis; format: ADME, organism-based; parameters: dose 50 mg/kg, route oral; details: plasma; method in brief: as §3
[8] = system: Trypanosoma brucei rhodesiense; assay: Antitrypanosomal activity against Trypanosoma brucei rhodesiense ST1B900 infected in Swiss Webster mouse assessed as cure from infection at 1 mg/kg, po bid administered 48 hrs postinfection for 5 days measured on day 4 to 13; format: functional, organism-based; parameters: dose 1 mg/kg
[9] = Apparent permeability across MDCK2 cells expressing human MDR1; format: ADME, cell-based, Canis lupus familiaris; details: dog, mdck-ii
Method in brief: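 MDCKII cells transfected with human MDR1 (P-gp) grown as monolayers; permeability (Papp) measured in triplicate with and without the MDR1 inhibitor GF-120918.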

[10] = (§5) AUC in mouse plasma at 50 mg/kg, po by LC-MS analysis; format: ADME, organism-based; parameters: dose 50 mg/kg, route oral; details: plasma; method in brief: as §3
Rattus norvegicus [11] = assay: Oral bioavailability in Sprague-Dawley rat at 21.3 mg/kg by LC-MS analysis; format: ADME, organism-based; details: in vivo
Mus musculus [12] = assay: Elimination half life in mouse plasma at 50 mg/kg, po by LC-MS analysis; format: ADME, organism-based; parameters: dose 50 mg/kg, route oral; details: in vivo
Method in brief: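 Mice dosed by oral gavage at 50 mg/kg in 0.2 mL vehicle (7% Tween 80, 3% ethanol, 5% DMSO, 0.9% saline), groups of three. Plasma separated and extracted with acetonitrile, and compound quantified by LC-MS/MS.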

Liver microsome = assay: Half life in human liver microsomes by LC-MS analysis; format: ADME
Method in brief: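 Compounds incubated with mouse or human liver microsomes. Samples removed at time points and analysed by LC-MS/MS. Dextromethorphan and testosterone used as reference drugs to standardize each assay.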

[13] = Aqueous solubility of the compound at pH 7.4 after 5 to 10 mins by HPLC analysis; format: physicochemical; details: buffer
L6 = assay: Cytotoxicity against rat L6 cells after 48 hrs by Alamar Blue assay; format: cell-based; details: l6, 48 h
Nucleic Acid [14] = assay: Ratio of drug level in brain to plasma in mouse at 5 mg/kg, ip after 15 mins; format: ADME, organism-based; parameters: dose 5 mg/kg, route intraperitoneal; details: 0.25 h; method in brief: as §1
Mus musculus [15] = assay: as §2; format: ADME, organism-based; parameters: dose 50 mg/kg, route oral; details: in vivo; method in brief: as §3
[16] = Clearance in mouse plasma at 50 mg/kg, po by LC-MS analysis; format: ADME, organism-based; parameters: dose 50 mg/kg, route oral
Method in brief: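 Mice, three per compound, given 50 mg/kg by oral gavage in 0.2 mL of 7% Tween 80/3% ethanol/5% DMSO/0.9% saline. Plasma extracted with acetonitrile and quantified by LC-MS/MS.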

Mus musculus [17] = assay: as §4; format: ADME, organism-based; parameters: dose 50 mg/kg, route oral; details: in vivo; method in brief: as §3
HepG2 = assay: Cytotoxicity against human HepG2 cells after 48 hrs by Alamar Blue assay; format: cell-based; details: hepg2, 48 h
Mus musculus [18] = assay: as §5; format: ADME, organism-based; parameters: dose 50 mg/kg, route oral; details: in vivo; method in brief: as §3
[19] = Cytotoxicity against human CRL8155 cells after 48 hrs by Alamar Blue assay; format: cell-based; details: crl8155, 48 h
[20] = Aqueous solubility of the compound at pH 2 after 5 to 10 mins by HPLC analysis; format: physicochemical; details: buffer
[21] = system: Trypanosoma brucei rhodesiense; assay: Antiparasitic activity against Trypanosoma brucei rhodesiense; format: functional, organism-based

| Compound | BPR (Nucleic Acid [1]) | EC50 [6] [µM] | Papp [9] [nm/s] | CC50 (L6) [µM] | CC50 (HepG2) [µM] | CC50 [19] [µM] | EC50 [21] [µM] | other results |
| --- | --- | --- | --- | --- | --- | --- | --- | --- |
| O=C(Nc1ccc(F)c(-c2nc3cc(-c4ccccc4)cnc3[nH]2)c1)N1CCCC1 | 0.5 | 0.002 | 401 | – | – | – | – | Cmax [2]: 4.3 µM; Activity [3]: Active; Vdss(app) (Rattus norvegicus [4]): 2.4 L/kg; Activity [5]: Active; Tmax [7]: 30 min; Activity [8]: inactive; AUC [10]: 18.8 µM·h; F (Rattus norvegicus [11]): 35% |
| O=C(Nc1ccc(Cl)c(-c2nc3ncccc3o2)c1)c1ccco1 | 0.38 | 0.22 | 417 | > 50 | > 50 | > 50 | – | beta t1/2 (Mus musculus [12]): 53 min; t1/2 (Liver microsome): 6.4 min; solubility [13]: 20 µM (≈ 6.79 µg/mL); BPR (Nucleic Acid [14]): 0.54; Cmax (Mus musculus [15]): 0.06 µM; CL/F [16]: 5.88 L/h/kg; Tmax (Mus musculus [17]): 30 min; AUC (Mus musculus [18]): 187 µM·min; solubility [20]: 22 µM (≈ 7.47 µg/mL) |
| O=C(Nc1ccc(F)c(-c2nc3ncc(-c4ccccc4)cc3o2)c1)c1ccco1 | – | 0.04 | – | 7 | – | – | 0.08 | – |
| O=C(Nc1ccc(Cl)c(-c2nc3ncccc3o2)c1)C(F)(F)F | – | – | – | – | – | – | > 50 | – |
| O=C(Nc1ccc(F)c(-c2nc3ncc(-c4ccc(F)cc4)cc3o2)c1)c1ccco1 | – | 0.05 | – | – | 32 | > 50 | 0.1 | – |
